Series [1] has as its target CDK6/cyclin D3 (Homo sapiens) (UniProt P30281+Q00534). Kind of series: Inhibition of recombinant full-length human CDK6/cyclinD3 at 1 uM using histone H1 as substrate measured after 40 mins in presence of [gamma33P]ATP by scintillation counting method relative to control. Type of series: protein-complex assay. The gist of the method: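 Percent inhibition of kinase activity at a single compound concentration, measured by the outsourced Eurofins KinaseProfiler panel. Values are the mean of two independent experiments.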

Series [2] relates to PC-9. Kind of series: Antiproliferative activity against human PC9 cells assessed as inhibition of cell viability after 72 hrs by CCK-8 assay. Type of series: functional, cell-based. To be noted: PC-9, 72 h. The method in brief: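 Cells kept at 37 °C, 5% CO2 in DMEM or RPMI-1640 with 10% FBS and 1% penicillin/streptomycin, then seeded at 3000 cells/well (adherent) or 10,000 cells/well (suspension). Exposed to a range of concentrations for 72 h. CCK-8 added for 1-4 h before reading A450. […] Three independent experiments.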

Series [3] has as its system NCI-H1299. Kind of series: Induction of apoptosis in human H1299 cells assessed as reduction in Bcl-2 level at 0.25 to 1 uM after 24 hrs by Western blot analysis. The series is classed as functional, cell-based. The method in brief: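 A549 or H1299 cells exposed to the indicated concentrations for 24 h. Protein extracts then immunoblotted for apoptosis-pathway proteins (Bcl2, Bim, cleaved caspase 3).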
Background: In western blotting, separated proteins are transferred to a membrane and probed.

A short description of series [4]: Toxicity in Balb/c mouse xenografted with human H1299 cells assessed as effect on body weight at 20 to 80 mg/kg, po administered for 21 days and measured daily […]. Type of series: organism-based. To be noted: in vivo, 504 h. For orientation: Xenograft models place foreign cells or tissue in a host animal.
The target of series [5] is SRSF protein kinase 3 (Homo sapiens) (UniProt Q9UPE1). Kind of series: Inhibition of recombinant full-length human MSSK1 at 1 uM using ERMRPRKRQGSVRRRV as substrate measured after 40 mins in presence of [gamma33P]ATP by scintillation counting method relative to control.
For series [6], the target named is Muscle, skeletal receptor tyrosine-protein kinase (Homo sapiens) (UniProt O15146). Kind of series: Inhibition of recombinant human MUSK (530 to end residues) at 1 uM using myelin basic protein as substrate measured after 40 mins in presence of [gamma33P]ATP by scintillation counting method relative to control.
The target of series [7] is Serine/threonine-protein kinase Nek7 (Homo sapiens) (UniProt Q8TDX7). Kind of series: Inhibition of recombinant human NEK7 (2 to end residues) at 1 uM using FLAKSFGSPNRAY as substrate measured after 40 mins in presence of [gamma33P]ATP by scintillation counting method relative to control.
Series [8] has as its target NUAK family SNF1-like kinase 2 (Homo sapiens) (UniProt Q9H093). Kind of series: Inhibition of recombinant full-length human NUAK2 at 1 uM using KKKVSRSGLYRSPSMPENLNRPR as substrate measured after 40 mins in presence of [gamma33P]ATP by scintillation counting method relative to control.
For series [9], the system named is Discoidin domain-containing receptor 2 (Homo sapiens), Q16832 [UNDEFINED MUTATION]. Kind of series: Inhibition of recombinant human DDR2 S642A mutant (467 to end residues) at 1 uM using KKSRGDYMTMQIG as substrate measured after 40 mins in presence of [gamma33P]ATP by scintillation counting method relative to control.
Series [10] addresses Serine/threonine-protein kinase 17B (Homo sapiens) (UniProt O94768). Kind of series: Inhibition of recombinant full-length human DRAK2 at 1 uM using KKRPQRRYSNVF as substrate measured after 120 mins in presence of [gamma33P]ATP by scintillation counting method relative to control.
In series [11] the target is Ephrin type-B receptor 3 (Homo sapiens) (UniProt P54753). Kind of series: Inhibition of recombinant human EphB3 (599 to 920 residues) at 1 uM using poly(Glu, Tyr) 4:1 as substrate measured after 40 mins in presence of [gamma33P]ATP by scintillation counting method relative to control. The method in brief: (§1)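 Single-point inhibition at 1 µM was measured in the Eurofins KinaseProfiler panel. Values are the mean of two independent experiments.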

The target of series [12] is Tyrosine-protein kinase Fes/Fps (Homo sapiens) (UniProt P07332). Kind of series: Inhibition of recombinant human FES (2 to end residues) at 1 uM using poly(Glu, Tyr) 4:1 as substrate measured after 40 mins in presence of [gamma33P]ATP by scintillation counting method relative to control.
Series [13] has as its target Serine/threonine-protein kinase PLK3 (Homo sapiens) (UniProt Q9H4B4). Kind of series: Inhibition of recombinant human Plk3 (19 to 301 residues) at 1 uM using casein as substrate measured after 40 mins in presence of [gamma33P]ATP by scintillation counting method relative to control. The method in brief:
as §1

Series [14] addresses Rho-associated protein kinase 2 (Homo sapiens) (UniProt O75116). Kind of series: Inhibition of human ROCK2 (11 to 552 residues) at 1 uM using KEAKEKRQEQIAKRRRLSSLRASTSKSGGSQK as substrate measured after 40 mins in presence of [gamma33P]ATP by scintillation counting method relative to control. The method in brief: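 Percent inhibition at 1 µM was measured by the contract KinaseProfiler service (Eurofins) on the human kinase. Values are the mean of two independent experiments.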

Series [15] deals with eIF-2-alpha kinase GCN2 (Homo sapiens), Q9P2K8 [E556G]. Kind of series: Inhibition of recombinant full-length human GCN2 E556G mutant at 1 uM using RSRSRSRSRSRSRSR as substrate measured after 40 mins in presence of [gamma33P]ATP by scintillation counting method relative to control.
The target in series [16] is G protein-coupled receptor kinase 3 (Homo sapiens) (UniProt P35626). Kind of series: Inhibition of recombinant full-length human GRK3 at 1 uM using casein as substrate measured after 40 mins in presence of [gamma33P]ATP by scintillation counting method relative to control.
Series [17] deals with Tyrosine-protein kinase ITK/TSK (Homo sapiens) (UniProt Q08881). Kind of series: Inhibition of recombinant human ITK (352 to 617 residues) at 1 uM using myelin basic protein as substrate measured after 40 mins in presence of [gamma33P]ATP by scintillation counting method relative to control.
For series [18], the system named is Angiopoietin-1 receptor (Homo sapiens), Q02763 [Q939H,Q940H,Y897S]. Kind of series: Inhibition of human Tie2 Q939H/Q940H/Y897S mutant (771 to end residues) at 1 uM using EFPIYDFLPAKKK as substrate measured after 40 mins in presence of [gamma33P]ATP by scintillation counting method relative to control. The method in brief: as §1
Series [19] deals with NT-3 growth factor receptor (Homo sapiens) (UniProt Q16288). Kind of series: Inhibition of recombinant human TrkC (510 to end residues) at 1 uM using GEEPLYWSFPAKKK as substrate measured after 40 mins in presence of [gamma33P]ATP by scintillation counting method relative to control.
Series [20] addresses Phosphatidylinositol 4-phosphate 3-kinase C2 domain-containing subunit alpha (Homo sapiens) (UniProt O00443). Kind of series: Inhibition of recombinant human PI3KC2alpha (299 to end residues) at 1 uM using phosphatidylinositol as substrate measured after 40 mins by HTRF assay relative to control.

The source made the active and inactive calls. No cut-off for these calls is given here.

Chain of Phosphatidylinositol 4-phosphate 3-kinase C2 domain-containing subunit alpha (Homo sapiens) (O00443 whole entry, the tested form may be a part): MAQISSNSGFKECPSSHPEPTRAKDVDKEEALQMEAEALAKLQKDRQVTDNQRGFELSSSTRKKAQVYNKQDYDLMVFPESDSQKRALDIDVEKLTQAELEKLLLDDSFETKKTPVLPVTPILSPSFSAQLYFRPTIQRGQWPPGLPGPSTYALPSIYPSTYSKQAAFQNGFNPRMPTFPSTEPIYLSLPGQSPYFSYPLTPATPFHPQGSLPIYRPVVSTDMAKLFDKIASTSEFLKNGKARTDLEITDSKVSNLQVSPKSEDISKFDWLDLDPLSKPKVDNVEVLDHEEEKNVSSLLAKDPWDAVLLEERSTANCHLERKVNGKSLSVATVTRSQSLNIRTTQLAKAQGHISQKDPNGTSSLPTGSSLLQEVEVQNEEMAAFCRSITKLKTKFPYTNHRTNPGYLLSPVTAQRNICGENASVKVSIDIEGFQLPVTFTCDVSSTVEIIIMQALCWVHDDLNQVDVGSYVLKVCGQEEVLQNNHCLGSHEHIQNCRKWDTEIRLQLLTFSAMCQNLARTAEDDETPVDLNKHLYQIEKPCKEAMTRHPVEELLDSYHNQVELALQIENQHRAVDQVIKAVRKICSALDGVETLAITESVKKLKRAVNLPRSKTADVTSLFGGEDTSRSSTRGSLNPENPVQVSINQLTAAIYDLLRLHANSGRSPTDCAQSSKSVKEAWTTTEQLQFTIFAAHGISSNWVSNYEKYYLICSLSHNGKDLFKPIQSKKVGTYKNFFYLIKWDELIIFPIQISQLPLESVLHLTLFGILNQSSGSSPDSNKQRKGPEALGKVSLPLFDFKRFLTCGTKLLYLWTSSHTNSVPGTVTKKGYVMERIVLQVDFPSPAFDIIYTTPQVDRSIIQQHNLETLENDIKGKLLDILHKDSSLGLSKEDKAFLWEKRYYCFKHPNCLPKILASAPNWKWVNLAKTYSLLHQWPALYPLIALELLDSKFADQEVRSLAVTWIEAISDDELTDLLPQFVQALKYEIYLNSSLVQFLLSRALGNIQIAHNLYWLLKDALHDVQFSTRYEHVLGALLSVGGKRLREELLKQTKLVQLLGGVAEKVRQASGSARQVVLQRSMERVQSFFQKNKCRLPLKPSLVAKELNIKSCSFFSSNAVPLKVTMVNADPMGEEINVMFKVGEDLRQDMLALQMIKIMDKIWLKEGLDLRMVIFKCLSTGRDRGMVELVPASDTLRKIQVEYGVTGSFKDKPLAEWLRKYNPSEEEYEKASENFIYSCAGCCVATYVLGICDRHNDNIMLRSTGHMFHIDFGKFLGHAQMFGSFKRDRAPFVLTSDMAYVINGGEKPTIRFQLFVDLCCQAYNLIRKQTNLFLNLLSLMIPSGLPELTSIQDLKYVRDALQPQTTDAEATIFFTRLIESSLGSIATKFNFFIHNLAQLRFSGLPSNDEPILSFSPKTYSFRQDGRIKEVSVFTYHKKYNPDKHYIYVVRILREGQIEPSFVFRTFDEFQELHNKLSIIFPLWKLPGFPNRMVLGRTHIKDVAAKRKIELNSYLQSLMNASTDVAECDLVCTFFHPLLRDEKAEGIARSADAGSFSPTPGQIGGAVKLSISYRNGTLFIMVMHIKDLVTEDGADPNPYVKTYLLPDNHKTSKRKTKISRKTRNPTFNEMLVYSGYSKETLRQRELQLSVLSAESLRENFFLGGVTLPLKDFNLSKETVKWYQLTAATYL
Chain of Rho-associated protein kinase 2 (Homo sapiens) (O75116 whole entry, looked up, the tested form may be a part): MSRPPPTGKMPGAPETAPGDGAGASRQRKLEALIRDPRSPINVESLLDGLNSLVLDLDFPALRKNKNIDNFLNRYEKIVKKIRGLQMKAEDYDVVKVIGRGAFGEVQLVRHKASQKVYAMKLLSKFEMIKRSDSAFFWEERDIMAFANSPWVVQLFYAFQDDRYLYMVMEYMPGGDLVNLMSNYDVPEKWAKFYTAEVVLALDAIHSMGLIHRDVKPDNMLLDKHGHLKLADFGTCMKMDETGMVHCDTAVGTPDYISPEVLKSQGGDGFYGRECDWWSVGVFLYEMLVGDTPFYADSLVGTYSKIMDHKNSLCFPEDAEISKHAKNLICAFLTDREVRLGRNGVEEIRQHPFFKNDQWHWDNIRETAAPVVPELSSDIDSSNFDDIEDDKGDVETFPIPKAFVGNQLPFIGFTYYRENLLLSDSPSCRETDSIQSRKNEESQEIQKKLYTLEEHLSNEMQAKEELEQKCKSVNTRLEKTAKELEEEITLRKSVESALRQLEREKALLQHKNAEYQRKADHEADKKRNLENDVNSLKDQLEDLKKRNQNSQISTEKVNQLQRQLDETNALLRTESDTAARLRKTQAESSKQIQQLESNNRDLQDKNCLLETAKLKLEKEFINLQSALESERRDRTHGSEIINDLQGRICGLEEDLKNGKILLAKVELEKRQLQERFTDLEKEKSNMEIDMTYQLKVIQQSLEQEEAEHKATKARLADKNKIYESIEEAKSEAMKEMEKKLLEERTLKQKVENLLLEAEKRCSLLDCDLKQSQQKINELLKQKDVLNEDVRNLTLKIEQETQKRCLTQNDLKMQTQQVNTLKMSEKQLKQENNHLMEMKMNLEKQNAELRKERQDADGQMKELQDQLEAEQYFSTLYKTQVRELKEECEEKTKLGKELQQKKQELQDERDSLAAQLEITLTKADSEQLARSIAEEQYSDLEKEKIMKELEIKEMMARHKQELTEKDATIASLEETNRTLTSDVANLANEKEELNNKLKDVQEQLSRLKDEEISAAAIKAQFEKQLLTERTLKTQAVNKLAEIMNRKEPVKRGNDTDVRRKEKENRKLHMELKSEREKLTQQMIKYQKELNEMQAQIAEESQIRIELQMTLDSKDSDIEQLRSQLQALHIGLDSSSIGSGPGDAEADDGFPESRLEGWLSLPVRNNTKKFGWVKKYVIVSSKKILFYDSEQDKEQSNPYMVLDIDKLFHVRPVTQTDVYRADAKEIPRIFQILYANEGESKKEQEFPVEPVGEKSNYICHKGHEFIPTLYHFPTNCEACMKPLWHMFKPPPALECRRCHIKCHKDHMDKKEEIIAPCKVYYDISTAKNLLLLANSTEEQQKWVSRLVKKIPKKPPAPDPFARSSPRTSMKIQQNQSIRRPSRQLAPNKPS
Chain of Serine/threonine-protein kinase PLK3 (Homo sapiens) (Q9H4B4 whole entry, looked up, the tested form may be a part): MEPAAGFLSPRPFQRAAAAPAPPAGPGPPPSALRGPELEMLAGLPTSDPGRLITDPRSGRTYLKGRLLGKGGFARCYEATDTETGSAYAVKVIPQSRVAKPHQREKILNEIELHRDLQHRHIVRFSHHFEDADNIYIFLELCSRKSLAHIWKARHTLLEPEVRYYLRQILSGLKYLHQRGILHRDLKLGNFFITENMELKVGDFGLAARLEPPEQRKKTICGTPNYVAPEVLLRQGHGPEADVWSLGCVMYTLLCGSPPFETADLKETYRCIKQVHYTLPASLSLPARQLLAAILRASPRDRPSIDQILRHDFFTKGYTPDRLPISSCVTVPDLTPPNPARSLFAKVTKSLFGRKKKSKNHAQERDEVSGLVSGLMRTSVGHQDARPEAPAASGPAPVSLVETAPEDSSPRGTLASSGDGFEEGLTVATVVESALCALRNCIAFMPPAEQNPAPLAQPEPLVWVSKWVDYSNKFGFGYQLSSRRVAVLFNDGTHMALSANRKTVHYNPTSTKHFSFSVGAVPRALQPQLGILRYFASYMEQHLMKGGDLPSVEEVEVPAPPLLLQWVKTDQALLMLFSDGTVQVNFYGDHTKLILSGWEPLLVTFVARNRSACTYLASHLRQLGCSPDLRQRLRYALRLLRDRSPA
Chain of Tyrosine-protein kinase ITK/TSK (Homo sapiens) (Q08881 whole entry, the tested form may be a part): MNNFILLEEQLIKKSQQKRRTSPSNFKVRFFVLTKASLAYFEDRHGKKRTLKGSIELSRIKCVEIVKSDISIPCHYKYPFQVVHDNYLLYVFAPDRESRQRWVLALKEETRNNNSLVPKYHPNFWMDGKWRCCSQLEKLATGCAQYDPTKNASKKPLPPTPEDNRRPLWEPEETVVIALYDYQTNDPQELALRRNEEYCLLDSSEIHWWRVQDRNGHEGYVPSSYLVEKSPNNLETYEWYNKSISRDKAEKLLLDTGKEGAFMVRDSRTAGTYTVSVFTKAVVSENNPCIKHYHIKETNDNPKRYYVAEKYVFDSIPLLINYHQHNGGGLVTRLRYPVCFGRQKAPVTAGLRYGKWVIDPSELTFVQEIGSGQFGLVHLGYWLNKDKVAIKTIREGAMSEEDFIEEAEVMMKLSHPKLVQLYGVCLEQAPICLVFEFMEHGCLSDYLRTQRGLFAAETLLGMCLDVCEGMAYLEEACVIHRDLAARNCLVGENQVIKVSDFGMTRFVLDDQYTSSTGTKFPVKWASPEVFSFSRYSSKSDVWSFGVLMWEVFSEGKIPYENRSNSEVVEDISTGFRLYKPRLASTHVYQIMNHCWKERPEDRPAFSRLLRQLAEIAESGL
Chain of SRSF protein kinase 3 (Homo sapiens) (Q9UPE1 whole entry): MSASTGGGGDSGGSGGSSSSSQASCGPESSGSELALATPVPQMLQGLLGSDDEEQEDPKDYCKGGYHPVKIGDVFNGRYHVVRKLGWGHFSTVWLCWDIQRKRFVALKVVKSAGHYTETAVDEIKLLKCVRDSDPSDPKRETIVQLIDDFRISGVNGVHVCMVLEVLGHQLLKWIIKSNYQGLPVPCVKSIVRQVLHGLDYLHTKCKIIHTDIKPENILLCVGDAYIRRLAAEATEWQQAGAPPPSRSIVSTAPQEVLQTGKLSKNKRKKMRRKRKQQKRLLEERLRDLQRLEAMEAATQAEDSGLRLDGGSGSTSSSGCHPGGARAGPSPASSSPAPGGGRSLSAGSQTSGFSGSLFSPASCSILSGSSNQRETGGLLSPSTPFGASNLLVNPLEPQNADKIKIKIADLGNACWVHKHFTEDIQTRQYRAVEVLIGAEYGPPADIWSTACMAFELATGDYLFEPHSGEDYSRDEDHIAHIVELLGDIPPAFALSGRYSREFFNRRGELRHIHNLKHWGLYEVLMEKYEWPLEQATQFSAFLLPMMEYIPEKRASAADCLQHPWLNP

Turning to `CN(C)C(=O)c1cc2cnc(Nc3ccc(NC(=O)CCCCCCCN=C=S)cc3)nc2n1C1CCCC1`, the inhibition in series [1] is 79%; in series [5], 18%; in series [6], 66%; in series [7], -6%; in series [8], 66%; in [9], 17%. Also, the inhibition in [10] is -8%; in [11] it was 12%; in series [12], 7%; in series [13], 1%; in series [14], 5%; in [15] it was 0%. The inhibition in series [16] was 3%; in [17], 91%; in [18], 20%; in series [19] it was 80%; in series [20] it was -3%. For the same molecule, the IC50 in series [2] was determined as 947 nM. Further, the outcome in [3] was Active. The Activity result in series [4] is recorded as “Non-Toxic”.

Usually inhibition stands for the relative decrease from the control value, in per cent. Usually IC50 stands for the concentration needed to halve the response being measured.

The values are drawn from ChEMBL document CHEMBL4376814, “Novel cyclin-dependent kinase 9 (CDK9) inhibitor with suppression of cancer stemness activity against non-small-cell lung cancer” (Eur J Med Chem, 2019).
